# From ChEMBL document CHEMBL1144801, “Synthesis of new benzimidazole linked pyrrolo[2,1-c][1,4]benzodiazepine conjugates with efficient DNA-binding affinity and potent cytotoxicity” (Bioorg Med Chem Lett, 2008)
# Active and inactive are the calls of the source. The rule behind the calls is not given here.
# Tests used:
# DNA = experiment: Binding affinity to calf thymus DNA at 1:5 (compound:DNA) molar ratio in 37degC after 18 hrs by thermal denaturation studies; type: nucleic-acid assay; details: Bos taurus
# Method in brief: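 Calf thymus DNA with ligand at a 1:5 ligand:DNA molar ratio in aqueous 10 mM sodium phosphate + 1 mM EDTA, pH 7.00. Mixtures were incubated at 37 °C and read at 0 h and 18 h. The read-out was the shift in helix melting temperature (ΔTm) relative to CT-DNA alone.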
# Bacilli = experiment: Inhibition of Bacillus amyloli BamH1 restriction endonuclease-mediated pBR322 cleavage by RED100-restriction endonuclease digestion assay
# Method in brief: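 Plasmid pBR322 exposed to the conjugate, then digested with BamH1 (20 U) for 1 h at 37 °C. Cut and uncut products separated by agarose gel electrophoresis and visualized by ethidium bromide staining under UV. Controls were untreated pBR322 and a complete BamH1 digest.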
# LOX IMVI = experiment: Cytotoxicity against human LOXIMVI cells; type: functional
# Malme-3M = experiment: Cytotoxicity against human MALME3M cells; type: functional
# M14 = experiment: Cytotoxicity against human M14 cells; type: functional
# SK-MEL-2 = experiment: Cytotoxicity against human SKMEL2 cells; type: functional
# SK-MEL-28 = experiment: Cytotoxicity against human SKMEL28 cells; type: functional
# SK-MEL-5 = experiment: Cytotoxicity against human SKMEL5 cells; type: functional
# UACC-257 = experiment: Cytotoxicity against human UACC257 cells; type: functional
# UACC-62 = experiment: Cytotoxicity against human UACC62 cells; type: functional
# [1] = Cytotoxicity against human OVCAR1 cells; type: functional
# OVCAR-3 = experiment: Cytotoxicity against human OVCAR-3 cells; type: functional
# OVCAR-4 = experiment: Cytotoxicity against human OVCAR4 cells; type: functional
# OVCAR-5 = experiment: Cytotoxicity against human OVCAR5 cells; type: functional
# OVCAR-8 = experiment: Cytotoxicity against human OVCAR8 cells; type: functional
# SK-OV-3 = experiment: Cytotoxicity against human SKOV3 cells; type: functional
# 786-0 = experiment: Cytotoxicity against human 786-0 cells; type: functional
# A498 = experiment: Cytotoxicity against human A498 cells; type: functional
# ACHN = experiment: Cytotoxicity against human ACHN cells; type: functional
# CAKI-1 = experiment: Cytotoxicity against human CAKI1 cells; type: functional
# Hs-578T = experiment: Cytotoxicity against human HS578T cells; type: functional
# MDA-MB-435 = experiment: Cytotoxicity against human MDA-MB-435 cells; type: functional
# RXF 393 = experiment: Cytotoxicity against human RXF393 cells; type: functional
# SN12C = experiment: Cytotoxicity against human SN12C cells; type: functional
# TK-10 = experiment: Cytotoxicity against human TK10 cells; type: functional
# UO-31 = experiment: Cytotoxicity against human UO31 cells; type: functional
# DU-145 = experiment: Cytotoxicity against human DU145 cells; type: functional
# SF-268 = experiment: Cytotoxicity against human SF268 cells; type: functional
# SF-539 = experiment: Cytotoxicity against human SF539 cells; type: functional
# SNB-19 = experiment: Cytotoxicity against human SNB19 cells; type: functional
# SNB-75 = experiment: Cytotoxicity against human SNB75 cells; type: functional
# U-251 = experiment: Cytotoxicity against human U251 cells; type: functional
# CCRF-CEM = experiment: Cytotoxicity against human CCRF-CEM cells; type: functional
# [2] = Cytotoxicity against human HL60(TB) cells; type: functional, HL-60(TB); details: HL-60
# K562 = experiment: Cytotoxicity against human K562 cells; type: functional
# MOLT-4 = experiment: Cytotoxicity against human MOLT4 cells; type: functional
# RPMI-8226 = experiment: Cytotoxicity against human RPMI8226 cells; type: functional
# SR = experiment: Cytotoxicity against human SR cells; type: functional
# A549 = experiment: Cytotoxicity against human A549 cells; type: functional
# EKVX = experiment: Cytotoxicity against human EKVX cells; type: functional
# HOP-92 = experiment: Cytotoxicity against human HOP92 cells; type: functional
# NCI-H226 = experiment: Cytotoxicity against human NCI-H226 cells; type: functional
# NCI-H23 = experiment: Cytotoxicity against human NCI-H23 cells; type: functional
# NCI-H322M = experiment: Cytotoxicity against human NCI-H322M cells; type: functional
# NCI-H460 = experiment: Cytotoxicity against human NCI-H460 cells; type: functional
# NCI-H522 = experiment: Cytotoxicity against human NCI-H522 cells; type: functional
# COLO 205 = experiment: Cytotoxicity against human COLO205 cells; type: functional
# HCC 2998 = experiment: Cytotoxicity against human HCC2998 cells; type: functional
# HCT-116 = experiment: Cytotoxicity against human HCT116 cells; type: functional
# HCT-15 = experiment: Cytotoxicity against human HCT15 cells; type: functional
# HT-29 = experiment: Cytotoxicity against human HT29 cells; type: functional
# KM12 = experiment: Cytotoxicity against human KM12 cells; type: functional
# SW-620 = experiment: Cytotoxicity against human SW620 cells; type: functional
# MCF7 = experiment: Cytotoxicity against human MCF7 cells; type: functional
# NCI/ADR-RES = experiment: Cytotoxicity against human NCI/ADR-RES cells; type: functional
# MDA-MB-231 = experiment: Cytotoxicity against human MDA-MB-231 cells; type: functional
# BT-549 = experiment: Cytotoxicity against human BT549 cells; type: functional
# T47D = experiment: Cytotoxicity against human T47D cells; type: functional
# MDA-MB-468 = experiment: Cytotoxicity against human MDA-MB-468 cells; type: functional
# HOP-62 = experiment: Cytotoxicity against human HOP62 cells; type: functional
structure (smiles),measurement,setting,value
COc1cc2c(cc1OCCCn1c(-c3cccs3)nc3ccccc31)N=C[C@@H]1CCCN1C2=O,ΔTm,DNA,5.1 °C
COc1cc2c(cc1OCCCCCn1c(-c3cccs3)nc3ccccc31)N=C[C@@H]1CCCN1C2=O,ΔTm,DNA,6.1 °C
COc1cc2c(cc1OCCCn1c(-c3ccco3)nc3ccccc31)NC(=O)[C@@H]1CCCN1C2=O,ΔTm,DNA,0.7 °C
COc1cc2c(cc1OCCCCn1c(-c3ccco3)nc3ccccc31)N=C[C@@H]1CCCN1C2=O,ΔTm,DNA,0 °C
same,Activity,Bacilli,inactive
COc1cc2c(cc1OCCCn1c(-c3ccco3)nc3ccccc31)N=C[C@@H]1CCCN1C2=O,ΔTm,DNA,6.1 °C
COc1cc2c(cc1OCCCCn1c(-c3cccs3)nc3ccccc31)N=C[C@@H]1CCCN1C2=O,GI50,LOX IMVI,780 nM
same,GI50,Malme-3M,1740 nM
same,GI50,M14,1350 nM
same,GI50,SK-MEL-2,1470 nM
same,GI50,SK-MEL-28,1530 nM
same,GI50,SK-MEL-5,1090 nM
same,GI50,UACC-257,2540 nM
same,GI50,UACC-62,1570 nM
same,GI50,[1],750 nM
same,GI50,OVCAR-3,1720 nM
same,GI50,OVCAR-4,1610 nM
same,GI50,OVCAR-5,3270 nM
same,GI50,OVCAR-8,2580 nM
same,GI50,SK-OV-3,3320 nM
same,GI50,786-0,1710 nM
same,GI50,A498,1680 nM
same,GI50,ACHN,2810 nM
same,GI50,CAKI-1,940 nM
same,GI50,Hs-578T,1700 nM
same,GI50,MDA-MB-435,1390 nM
same,GI50,RXF 393,1340 nM
same,GI50,SN12C,2500 nM
same,GI50,TK-10,2090 nM
same,GI50,UO-31,1230 nM
same,GI50,DU-145,1320 nM
same,GI50,SF-268,1800 nM
same,GI50,SF-539,1720 nM
same,GI50,SNB-19,1530 nM
same,GI50,SNB-75,1220 nM
same,GI50,U-251,1770 nM
same,ΔTm,DNA,1 °C
same,GI50,CCRF-CEM,240 nM
same,GI50,[2],5180 nM
same,GI50,K562,15500 nM
same,GI50,MOLT-4,3790 nM
same,GI50,RPMI-8226,310 nM
same,GI50,SR,450 nM
same,GI50,A549,3220 nM
same,GI50,EKVX,3360 nM
same,GI50,HOP-92,1330 nM
same,GI50,NCI-H226,2130 nM
same,GI50,NCI-H23,2050 nM
same,GI50,NCI-H322M,2700 nM
same,GI50,NCI-H460,1550 nM
same,GI50,NCI-H522,1040 nM
same,GI50,COLO 205,1070 nM
same,GI50,HCC 2998,2080 nM
same,GI50,HCT-116,1750 nM
same,GI50,HCT-15,3190 nM
same,GI50,HT-29,1970 nM
same,GI50,KM12,1920 nM
same,GI50,SW-620,1840 nM
same,GI50,MCF7,660 nM
same,GI50,NCI/ADR-RES,3240 nM
same,GI50,MDA-MB-231,1390 nM
same,GI50,BT-549,410 nM
same,GI50,T47D,500 nM
same,GI50,MDA-MB-468,330 nM
COc1cc2c(cc1OCCCCCn1c(-c3cccs3)nc3ccccc31)NC(=O)[C@@H]1CCCN1C2=O,ΔTm,DNA,0.8 °C
COc1cc2c(cc1OCCCCCn1c(-c3ccco3)nc3ccccc31)N=C[C@@H]1CCCN1C2=O,GI50,LOX IMVI,< 10 nM
same,GI50,Malme-3M,10 nM
same,GI50,M14,< 10 nM
same,GI50,SK-MEL-2,20 nM
same,GI50,SK-MEL-28,< 10 nM
same,GI50,SK-MEL-5,< 10 nM
same,GI50,UACC-257,< 10 nM
same,GI50,UACC-62,< 10 nM
same,GI50,[1],10 nM
same,GI50,OVCAR-3,< 10 nM
same,GI50,OVCAR-4,< 10 nM
same,GI50,OVCAR-5,< 10 nM
same,GI50,OVCAR-8,< 10 nM
same,GI50,SK-OV-3,< 10 nM
same,GI50,786-0,< 10 nM
same,GI50,A498,< 10 nM
same,GI50,ACHN,< 10 nM
same,GI50,CAKI-1,< 10 nM
same,GI50,Hs-578T,< 10 nM
same,GI50,MDA-MB-435,< 10 nM
same,GI50,RXF 393,< 10 nM
same,GI50,SN12C,< 10 nM
same,GI50,TK-10,10 nM
same,GI50,UO-31,100 nM
same,GI50,DU-145,20 nM
same,GI50,SF-268,< 10 nM
same,GI50,SF-539,< 10 nM
same,GI50,SNB-19,< 10 nM
same,GI50,SNB-75,< 10 nM
same,GI50,U-251,< 10 nM
same,ΔTm,DNA,7 °C
same,Activity,Bacilli,Active
same,GI50,CCRF-CEM,< 10 nM
same,GI50,[2],< 10 nM
same,GI50,K562,< 10 nM
same,GI50,MOLT-4,< 10 nM
same,GI50,RPMI-8226,< 10 nM
same,GI50,SR,< 10 nM
same,GI50,A549,< 10 nM
same,GI50,EKVX,< 10 nM
same,GI50,HOP-62,< 10 nM
same,GI50,HOP-92,10 nM
same,GI50,NCI-H226,< 10 nM
same,GI50,NCI-H23,< 10 nM
same,GI50,NCI-H322M,30 nM
same,GI50,NCI-H460,< 10 nM
same,GI50,NCI-H522,< 10 nM
same,GI50,COLO 205,< 10 nM
same,GI50,HCT-116,< 10 nM
same,GI50,HCT-15,20 nM
same,GI50,HT-29,< 10 nM
same,GI50,KM12,< 10 nM
same,GI50,SW-620,< 10 nM
same,GI50,MCF7,< 10 nM
same,GI50,NCI/ADR-RES,230 nM
same,GI50,MDA-MB-231,10 nM
same,GI50,BT-549,< 10 nM
same,GI50,T47D,< 10 nM
same,GI50,MDA-MB-468,< 10 nM
COc1cc2c(cc1O)N=C[C@@H]1CCCN1C2=O,ΔTm,DNA,0.7 °C
